Assay results as given in paper PMC9298258 (Clinical Pharmacology and Therapeutics, 2021).

Columns and labels:
[1] = tested on: patients with RA; conditions: cited from earlier work
[2] = cited from earlier work
[3] = Plasma PK of tirabrutinib in two phase I studies; type: in vivo; conditions: human, oral
[4] = Population PK model; type: in vivo, human
Method in brief: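 Plasma drug was measured by validated LC-MS/MS with an isotopically labeled internal standard (LLOQ 1.0 ng/mL). Pooled data came from healthy and RA subjects in two phase I studies. The model was two-compartment with first-order absorption, lag time and relative bioavailability, with IIV on CL/F, Vc/F and ka. Fitting used NONMEM FOCE-I. Covariates were screened on CL/F, Vc/F and ka, and bootstrap gave CIs.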

[5] = tested on: murine collagen–induced arthritis model; conditions: cited from earlier work
[6] = tested on: subjects with RA; assay: Exploratory efficacy in study #2, part B; type: in vivo, human; conditions: 20 mg q.d.
Method in brief: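 RA subjects in phase I part B were assessed at day 1 predose, week 2 and week 4. End points were plasma hsCRP and tender joint count 68 within the ACR core set. Each end point was regressed linearly against model-predicted time above 90% BTK occupancy over a 24-hour dosing interval.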

[7] = molecular target: BTK (Homo sapiens, UniProt Q06187); assay: BTK occupancy test in peripheral blood mononuclear cells; type: in vivo
Method in brief: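 PBMC BTK occupancy measured by duplexed homogeneous TR-FRET, reading free and total BTK in the same well. LLOQ was 12 ng/mL; baselines below it were excluded. Study #1 used days 8 and 17, with day-8 predose as baseline. Study #2 sampled at baseline, days 1–7 and up to 120 h post-last-dose, or at PK timepoints. Covalent binding model with BTK-synthesis feedback (ksyn); NONMEM FOCE-I; bootstrap.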

[8] = bootstrap (N = 1000) final model median estimate
[9] = final PopPK model estimate (RSE%)

Sequence of BTK (Q06187 whole entry): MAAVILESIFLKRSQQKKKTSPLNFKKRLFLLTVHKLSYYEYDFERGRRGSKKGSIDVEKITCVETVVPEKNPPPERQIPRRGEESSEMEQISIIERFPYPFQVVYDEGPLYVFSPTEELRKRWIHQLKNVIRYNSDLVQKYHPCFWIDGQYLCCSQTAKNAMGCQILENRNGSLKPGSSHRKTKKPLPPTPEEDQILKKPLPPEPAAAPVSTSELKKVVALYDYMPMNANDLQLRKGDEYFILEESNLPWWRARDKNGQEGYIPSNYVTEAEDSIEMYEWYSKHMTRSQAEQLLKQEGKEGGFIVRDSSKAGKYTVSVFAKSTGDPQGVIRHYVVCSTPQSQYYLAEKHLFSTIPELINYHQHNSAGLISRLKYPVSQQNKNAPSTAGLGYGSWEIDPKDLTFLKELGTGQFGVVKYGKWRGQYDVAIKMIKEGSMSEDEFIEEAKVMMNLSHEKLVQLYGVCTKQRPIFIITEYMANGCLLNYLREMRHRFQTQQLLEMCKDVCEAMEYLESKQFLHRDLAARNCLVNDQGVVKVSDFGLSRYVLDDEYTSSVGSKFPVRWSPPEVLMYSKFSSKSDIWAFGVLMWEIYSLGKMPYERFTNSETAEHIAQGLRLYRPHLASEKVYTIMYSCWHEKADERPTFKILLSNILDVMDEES

Question: Which “efficacy in moderate-to-severe RA” value [1] does the source give for `C[C@H]1CN(C2COC2)CCN1c1ccc(Nc2cc(-c3ccnc(N4CCn5c(cc6c5CC(C)(C)C6)C4=O)c3CO)cn(C)c2=O)nc1` [fenebrutinib] here?
Answer: comparable with adalimumab

Question: What about the “BTK inhibition achieved by the efficacious doses” value ([1]; subjects with RA) of the same compound?
Answer: 90%

Question: With `C=CC(=O)Nc1cccc(Nc2nc(Nc3ccc(OCCOC)cc3)ncc2F)c1` [spebrutinib] as the compound, how does the “disease markers in patients with active RA” value [1] read?
Answer: reduce disease markers

Question: For `CC#CC(=O)N1CC[C@@H](n2c(=O)n(-c3ccc(Oc4ccccc4)cc3)c3c(N)ncnc32)C1` [tirabrutinib, Tirabrutinib], which “dose proportionality of pharmacokinetics” value ([2]; 20-to-320 mg dose range) is on record?
Answer: dose‐proportional

Question: And the tolerability ([2]; patients with B-cell malignancies, 20 to 480 mg q.d.)?
Answer: generally well‐tolerated

Question: What about the “absorption following oral administration” value ([2]; phase I dose escalation study) of the same compound?
Answer: rapidly absorbed

Question: What about the half-life [3] of the same compound?
Answer: 6.2 to 7.3 h

Question: And the Absorption lag time [4, 8]?
Answer: 0.465 h

Question: What about the “Absorption rate constant, ka” value [4, 8] of the same compound?
Answer: 0.811 h⁻¹

Question: What about the “Apparent oral clearance, CL/F” value [4, 8] of the same compound?
Answer: 62.5 L/h

Question: And the “Apparent oral volume, Vc/F” value [4, 8]?
Answer: 357 L

Question: And the “IIV of CL/F” value [4, 8]?
Answer: 27.1%

Question: What about the “IIV of Vc/F” value [4, 8] of the same compound?
Answer: 53.7%

Question: And the IIV of ka [4, 8]?
Answer: 89.6%

Question: And the “Influence of age on ka” value [4, 8]?
Answer: –1.74

Question: And the Absorption lag time [4, 9]?
Answer: 0.465 (1) h

Question: And the “Absorption rate constant, ka” value [4, 9]?
Answer: 0.800 (14) h^−1

Question: And the “Apparent oral clearance, CL/F” value [4, 9]?
Answer: 62.6 (4) L/h

Question: And the “Apparent oral volume, Vc/F” value [4, 9]?
Answer: 357 (7) L

Question: What about the IIV of ka [4, 9] of the same compound?
Answer: 93.4 (13) %

Question: And the “Influence of age on ka” value ([4]; final PopPK model estimate (RSE%), covariate exponent)?
Answer: –1.74 (26)

Question: What about the “arthritis severity and bone damage” value [5] of the same compound?
Answer: dose‐dependent inhibition

Question: And the “change in TJC68” value ([6]; week 4 visit)?
Answer: small numerical decrease

Question: And the “change in hsCRP levels” value ([6]; week 4 visit)?
Answer: small numerical decrease

Question: What about the “effects on disease-related outcomes” value ([6]; exploratory efficacy analysis) of the same compound?
Answer: modest effects

Question: And the “Feedback rate constant on protein synthesis from BTK inhibition, ksyn” value [7, 8]?
Answer: -0.0290 h⁻¹

Question: And the “Feedback rate constant on protein synthesis from BTK inhibition, ksyn” value ([7]; final PK/PD model estimate (RSE%))?
Answer: −0.0301 (59) h^−1

Question: And the “BTK suppression after multiple dosing” value ([7]; model and observed fBTK)?
Answer: maintained through a 24‐hour dosing interval
